# An excerpt weighted towards active compounds, which were near 1.2% of everything screened.
# Fh CTSL1 inh = cathepsin L1 inhibition, PFM18AAP counter-screen; recombinant F. hepatica cathepsin L1, Z-Leu-Arg-MCA fluorescence; AID 1906; inhibition, % at 5.96 µM; 300,000 compounds, 0.49% hits;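 active means inhibition above the mean of all tested compounds plus 3 SD, set per screening campaign, cut at about 17% in these data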;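 further: 0% = plate median of test compound wells and 100% = 1 µM Z-Phe-Ala-diazomethylketone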
# GC-A act = GC-A (human) enzyme activation; AID 1671463; HEK293 GC-A cells, cGMP TR-FRET, EC30 ANP; 0% at EC30 ANP, 100% saturating ANP; 370,000 compounds, 0.14% hits; activation, % at 10 µM; P16066; in the data active means activation above about 40%
# Target sequence (P16066 whole entry, looked up): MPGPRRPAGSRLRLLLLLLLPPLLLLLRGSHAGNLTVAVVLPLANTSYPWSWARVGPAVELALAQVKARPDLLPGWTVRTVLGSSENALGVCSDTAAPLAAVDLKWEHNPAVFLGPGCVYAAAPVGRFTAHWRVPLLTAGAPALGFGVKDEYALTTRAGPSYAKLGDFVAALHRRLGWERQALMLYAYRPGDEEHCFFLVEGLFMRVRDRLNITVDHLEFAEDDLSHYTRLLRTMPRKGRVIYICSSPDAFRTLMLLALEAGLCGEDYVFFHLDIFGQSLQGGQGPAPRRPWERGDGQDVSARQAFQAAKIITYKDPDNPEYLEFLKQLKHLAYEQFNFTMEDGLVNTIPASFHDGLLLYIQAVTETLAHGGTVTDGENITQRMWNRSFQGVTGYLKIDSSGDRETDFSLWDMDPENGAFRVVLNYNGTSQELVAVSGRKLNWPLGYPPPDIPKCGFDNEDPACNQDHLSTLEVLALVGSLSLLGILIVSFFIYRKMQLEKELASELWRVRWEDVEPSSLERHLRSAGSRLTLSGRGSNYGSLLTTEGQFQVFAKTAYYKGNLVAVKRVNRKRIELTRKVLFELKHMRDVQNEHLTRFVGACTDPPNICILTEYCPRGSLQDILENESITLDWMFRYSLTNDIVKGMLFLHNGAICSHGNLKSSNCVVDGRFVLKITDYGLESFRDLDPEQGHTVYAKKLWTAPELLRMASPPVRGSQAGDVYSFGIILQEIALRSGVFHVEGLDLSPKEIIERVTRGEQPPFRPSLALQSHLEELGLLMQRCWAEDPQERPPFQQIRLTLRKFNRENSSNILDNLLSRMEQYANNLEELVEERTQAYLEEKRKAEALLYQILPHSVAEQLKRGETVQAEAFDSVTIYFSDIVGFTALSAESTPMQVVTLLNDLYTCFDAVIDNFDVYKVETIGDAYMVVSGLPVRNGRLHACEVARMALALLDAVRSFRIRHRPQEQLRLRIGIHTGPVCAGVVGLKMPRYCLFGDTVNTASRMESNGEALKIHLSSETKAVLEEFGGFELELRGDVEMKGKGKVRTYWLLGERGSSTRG
# ARFGAP1 inhibitor = inhibitors of rat ARFGAP1; Arfgap1-stimulated ARF1 GTP hydrolysis, GDP FP detection; inhibition, % at 16.5 µM; 360,000 compounds, 0.26% hits; AID 651572;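 active means inhibition above a per-plate limit, mean inhibition of low control wells plus 3 SD, cut at about 25% in these data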;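 further: 0% = DMSO wells with enzyme and 100% = wells lacking Arfgap1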
#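 system = rat Arfgap1 catalytic domain, aa 1-136 | technique = FP, GDP Alexa 633 tracer displaced from anti-GDP antibody, 620/688 nm | compound = one concentration, 16.5 µM, DMSO 1.26% | medium = HEPES-based buffer, pH 7.5 | timing = compound-enzyme preincubation 20 min, reaction 120 min, detection 60 min, 25 °C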
# NPR2 activator = GC-B (human) receptor activation; P20594; HEK293-GC-B cells, CNP EC30, cGMP TR-FRET; 0% at EC30 CNP, 100% saturating CNP; activation, % at 10 µM; 370,000 compounds, 0.11% hits; AID 1920062;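 active means activation at 10 µM reaching about 35% in either raw or pattern-adjusted values, limit read from the data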
# core dimer inh = blocks dimerization of HCV core protein; TR-FRET GST/Flag-core106 dimerization, 1536-well; inhibition, % at 5 µM; 300,000 compounds, 0.33% hits; AID 1899;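 active means inhibition above the mean of all tested compounds plus 3 SD, set per screening campaign, cut at about 45% in these data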
#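 Material: Tagged HCV core106 pair (GST and Flag) | Amount: GST-core106 13.5 nM, Flag-core106 17 nM | Medium: KF-containing HEPES buffer, pH 7.45, DTT, CHAPS, BSA | Reagent: Eu donor and XL665 acceptor anti-tag antibodies | Schedule: 4 h at 22.5 °C | Technique: Time-resolved FRET, ex 340 nm, em 617 and 671 nm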
# ASAP1 inh = blocks human ASAP1-stimulated Arf1 GTP hydrolysis. Q9ULH1. GDP FP detection. inhibition, % at 16.5 µM. 360,000 compounds, 0.19% hits. AID 624377; in the data active means inhibition above about 25%;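 further: 0% = vehicle with enzyme and substrate and 100% = no enzyme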
# Numbers without * were called inactive; nt = no result shown.
SMILES,Fh CTSL1 inh,GC-A act,ARFGAP1 inhibitor,NPR2 activator,core dimer inh,ASAP1 inh
Nc1ncnc(NC2CCS(=O)(=O)C2)c1[N+](=O)[O-] (stereo not given),49*,4,0,2,-3,2
CCOC(=O)c1c(C)oc(NC(=O)CCl)c1C(=O)OCC,84*,0,-6,-3,-3,9
NCC/C=C1/c2ccccc2CSc2ccccc21,-1,-32,-7,-21,-4,-5
CC(C)NC(=S)N/N=C/c1ccc(N2CCOCC2)cc1,0,4,6,12,5,6
CNC(=O)C1Cc2ccccc2CN1S(=O)(=O)c1cccs1 (stereo not given),1,1,-3,6,0,-7
O=C1Nc2cnc(Cl)nc2Nc2ccc(Cl)cc21,nt,-7,4,-13,nt,9
Cc1ccc(C(=O)N/N=C/c2cc(Br)ccc2O)cn1,19*,-2,-11,0,-9,9
N#Cc1cccc(-c2nnc(SCc3ccccc3C#N)o2)c1,-2,35,-6,38*,-4,8
CC(=O)Nc1sc2c(c1-c1nc3ccccc3s1)CCCNC2,nt,30,nt,34*,nt,nt
CC(C)c1ccc(-c2c(C#N)c(N)nc(SCC(=O)N3CCCCC3)c2C#N)cc1,2,18,14,15,47*,11
Cn1cc(C(CC(=O)O)C(=O)O)c2ccccc21 (stereo not given),0,0,2,-2,2,5
CC1CC(C)CN(CCC(=O)Nc2ccc(Br)cc2)C1 (stereo not given),18*,1,8,-1,-16,-9
Cc1cc(C)c2sc(N(CCN(C)C)C(=O)CCS(=O)(=O)c3ccccc3)nc2c1,14,-4,-9,-8,-9,-5
COc1cc(C(CC(=O)N2CCCC2)c2c(OC)cc(OC)c3ccc(=O)oc23)cc(OC)c1OC (stereo not given),37*,-2,5,-18,4,14
CCCc1cc(=O)[nH]c(SCC(=O)N2N=C(c3ccc(Cl)cc3)CC2c2ccco2)n1 (stereo not given),-8,-1,-8,1,24,-3
Cc1noc(C)c1NC(=O)N(C)C[C@H]1Oc2ccc(NS(=O)(=O)c3ccccc3)cc2C(=O)N([C@H](C)CO)C[C@@H]1C,nt,3,2,5,nt,-1
O=C1OCCC1Sc1nc2cc(Cl)ccc2s1 (stereo not given),-2,38,6,54*,-5,-12
COc1cccc(=O)c2c(C)n(C)c(C)c12,-1,-2,12,1,1,-2
CCOc1cccc(NC(=O)/C(C#N)=C\c2cccnc2)c1,4,-16,9,-8,-5,14
O=C(NC1CCCC1)C(c1ccc(F)cc1)N(Cc1ccc(F)cc1)C(=O)CCl (stereo not given),51*,-27,-2,-7,-1,-11
O=C(c1ccc(F)cc1)N1CCC(C(=O)N2CCCc3ccccc32)CC1,nt,2,-6,0,nt,3
O=C(c1ccco1)N1CCN(c2nc(C3CC3)nc3c2nnn3Cc2ccccc2Cl)CC1,-3,0,-4,-1,32,6
CCOC(=O)N1CCN(C(=O)COc2cc(C)c(Cl)c(C)c2)CC1,-5,-1,10,-2,14,-10
CCOc1ccc(S(=O)(=O)NCCC(=O)NCC(c2ccc(F)cc2)N2CCOCC2)cc1 (stereo not given),18*,0,-1,-3,-2,4
COc1ccccc1C(CCN(Cc1cccs1)C(C)=O)c1ccco1 (stereo not given),3,-13,9,-9,41,6
SMILES,Fh CTSL1 inh,GC-A act,ARFGAP1 inhibitor,NPR2 activator,core dimer inh,ASAP1 inh
Cc1cccc(-n2c(SCC(=O)O)nc3sc4c(c3c2=O)CCCC4)c1,3,-1,5,45*,9,12
C[C@@H]1CN([C@H](C)CO)C(=O)CCCn2nncc2CO[C@H]1CN(C)C(=O)c1ccc(N2CCN(C)CC2)cc1,nt,3,-1,4,nt,0
CCOc1cc(N2CCOCC2)c(OCC)cc1NC(=O)COC(=O)c1cc(C)oc1C,41*,8,2,14,6,8
COc1ccccc1-c1nnc(Sc2nc([N+](=O)[O-])nn2C)o1,77*,6,-4,-3,-8,8
O=C1N[C@@H](Cc2ccccc2)C(=O)N2[C@H]1C[C@]1([C@]34C[C@H]5C(=O)N[C@@H](Cc6ccccc6)C(=O)N5[C@H]3N(S(=O)(=O)c3ccccc3)c3ccccc34)c3ccccc3N(S(=O)(=O)c3ccccc3)[C@H]21,-2,1,-5,1,60*,-14
O=C(CCl)N1N=C(c2cccs2)CC1c1ccco1 (stereo not given),27*,4,-2,3,9,6
Cc1ccccc1CS(=O)(=O)c1ncc(Cl)c(C(=O)Nc2ccc(F)cc2)n1,1,42*,-5,10,-6,4
O=c1oc2ccccc2nc1/C=C(O)/C=C/c1ccc(F)cc1,2,2,10,1,0,-7
CC(=O)Cn1nnc2sc3c(c2c1=O)CCC(C(C)(C)C)C3 (stereo not given),1,7,-11,-7,3,0
CCc1ccc2[nH]c3nc(C)cc(C)c3c(=O)c2c1,4,41*,6,37*,1,-4
Clc1ccc(CSc2nnc(-c3cccnc3)n2Cc2ccco2)c(Cl)c1,-1,-26,7,-10,48*,-10
Cc1ccc(/C=C2\SC(=S)N(CC(=O)Nc3ncc(Cc4ccccc4Cl)s3)C2=O)cc1,-2,-2,2,-3,32,10
Cc1cc(-c2ccc(N=Nc3c(S(=O)(=O)O)cc4cc(S(=O)(=O)O)cc(N)c4c3O)c(C)c2)ccc1N=Nc1c(S(=O)(=O)O)cc2cc(S(=O)(=O)O)cc(N)c2c1O,27*,nt,nt,nt,-466,nt
COc1ccc(OC)c(NC(=S)NCc2ccc(S(N)(=O)=O)cc2)c1,-3,0,7,2,-2,7
COc1ccc(C(NC(=O)c2ccc(=O)[nH]c2)C(=O)Nc2ccc(C(C)C)cc2)cc1 (stereo not given),-3,1,8,3,8,4
Brc1cccc(-c2cnco2)c1,18*,1,-9,3,-1,6
COc1ccc(CNC(=O)CNS(=O)(=O)c2cccs2)cc1,-2,1,4,10,2,1

# High-throughput results from PubChem BioAssay.
